Data on five compounds can be found in ChEMBL document CHEMBL1134769, “Potent and selective nonpeptide inhibitors of caspases 3 and 7” (J Med Chem, 2001).

Test [1] concerns the target Caspase-8 (Homo sapiens, UniProt Q14790). In words: Inhibitory activity against Caspase-8. Particulars: read-out: Ki app. In outline:
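Recombinant full-length human caspase 8, ~10 units/assay, in Na+MOPS pH 7.5 with 10% glycerol, 0.25 mM EDTA and 5 mM β-mercaptoethanol. Substrate 10 μM Ac-IETD-AMC. Fluorescence at 360/460 nm, 30 °C, 5% final DMSO. Compounds screened at a single dose (typically 5–50 μM), then full IC50 curves for actives.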

Test [2] has as its target T1, Caspase-6 (Homo sapiens, UniProt P55212).
T1 sequence (P55212 whole entry): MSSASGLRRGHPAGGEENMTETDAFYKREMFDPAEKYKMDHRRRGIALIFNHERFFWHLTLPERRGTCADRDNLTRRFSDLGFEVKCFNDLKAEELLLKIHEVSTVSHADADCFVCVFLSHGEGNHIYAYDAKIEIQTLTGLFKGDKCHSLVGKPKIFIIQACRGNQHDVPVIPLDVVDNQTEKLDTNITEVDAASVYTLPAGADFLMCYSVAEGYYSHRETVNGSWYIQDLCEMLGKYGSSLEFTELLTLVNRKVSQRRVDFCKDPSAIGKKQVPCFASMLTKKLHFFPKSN
In words: Inhibitory activity against Caspase-6. Particulars: read-out: Ki app. In a few lines: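 Recombinant full-length human caspase 6 (~10 units/assay) in 50 mM Tris-HCl pH 7.4 with 0.1% CHAPS, 1.5 mM MgCl2, 1 mM EDTA and 5 mM β-mercaptoethanol. Substrate 10 μM Ac-DEVD-AMC. AMC monitored at 360/460 nm, 30 °C, final DMSO 5%. Single-dose screen (typically 5–50 μM), then IC50 determination.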

For test [3], the target named is T2, Caspase-3 (Homo sapiens, UniProt P42574).
T2 sequence (P42574 whole entry): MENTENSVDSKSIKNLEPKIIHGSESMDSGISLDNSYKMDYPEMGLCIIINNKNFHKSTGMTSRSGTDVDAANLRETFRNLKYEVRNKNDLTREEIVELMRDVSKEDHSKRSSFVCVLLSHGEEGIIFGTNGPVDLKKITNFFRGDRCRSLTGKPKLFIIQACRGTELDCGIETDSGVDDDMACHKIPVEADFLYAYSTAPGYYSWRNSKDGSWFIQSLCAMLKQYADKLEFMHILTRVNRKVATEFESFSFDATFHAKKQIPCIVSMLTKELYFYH
In words: Inhibitory activity against caspase-3. Particulars: read-out: Ki app. In a few lines: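 Recombinant full-length human caspase 3 or 7, ~10 units/assay (1 unit = 1 pmol AMC/min). Substrate 10 μM Ac-DEVD-AMC. AMC fluorescence at 360/460 nm, 30 °C, with 5% final DMSO. Single-dose screen (typically 5–50 μM), then IC50 curves; repeated IC50s had CVs typically <30%.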

Test [4] concerns Jurkat (Homo sapiens). In words: In vitro inhibition of Jurkat cell apoptosis at 10 uM of compound.
Test [5] deals with T2, Caspase-3. In words: Inhibition of recombinant human caspase-3.
Test [6] deals with T3, Caspase-2 (Homo sapiens, UniProt P42575).
T3 sequence (P42575 whole entry): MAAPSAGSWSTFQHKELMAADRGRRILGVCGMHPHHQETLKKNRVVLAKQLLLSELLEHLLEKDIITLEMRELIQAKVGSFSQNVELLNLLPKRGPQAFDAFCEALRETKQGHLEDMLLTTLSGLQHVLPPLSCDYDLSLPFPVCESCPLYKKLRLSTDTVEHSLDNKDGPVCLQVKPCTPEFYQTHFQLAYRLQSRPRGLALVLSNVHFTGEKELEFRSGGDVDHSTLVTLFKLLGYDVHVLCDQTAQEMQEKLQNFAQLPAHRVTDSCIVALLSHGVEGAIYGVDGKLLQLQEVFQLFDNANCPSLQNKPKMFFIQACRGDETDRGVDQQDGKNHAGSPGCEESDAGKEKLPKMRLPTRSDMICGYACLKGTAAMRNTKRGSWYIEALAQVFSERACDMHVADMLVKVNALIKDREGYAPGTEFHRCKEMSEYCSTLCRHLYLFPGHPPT
As to the kind of experiment: Inhibitory activity against caspase-2. Particulars: read-out: Ki app. In a few lines:
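Recombinant full-length human caspase 2 (~10 units/assay) in 50 mM sodium acetate pH 6.2 with 10% glycerol, 0.25 mM EDTA and 5 mM β-mercaptoethanol. Substrate 25 μM Ac-VDVAD-AMC. Fluorescence at 360/460 nm, 30 °C, final DMSO 5%. Compounds screened at a single dose (typically 5–50 μM), then full IC50 curves where activity was seen.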

For test [7], the target named is T4, Caspase-4 (Homo sapiens, UniProt P49662).
T4 sequence (P49662 whole entry): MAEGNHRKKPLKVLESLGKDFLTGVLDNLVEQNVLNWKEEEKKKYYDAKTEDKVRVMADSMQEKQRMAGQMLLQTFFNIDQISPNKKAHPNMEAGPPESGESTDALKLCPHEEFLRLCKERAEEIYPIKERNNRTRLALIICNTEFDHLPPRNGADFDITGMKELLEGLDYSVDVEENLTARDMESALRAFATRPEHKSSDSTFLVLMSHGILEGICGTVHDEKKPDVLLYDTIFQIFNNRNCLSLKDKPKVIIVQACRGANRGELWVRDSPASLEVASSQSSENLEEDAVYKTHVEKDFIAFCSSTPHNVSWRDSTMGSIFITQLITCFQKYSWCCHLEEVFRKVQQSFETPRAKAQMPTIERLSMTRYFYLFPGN
As to the kind of experiment: Inhibitory activity against caspase-4. Particulars: read-out: Ki app. In outline:
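Recombinant full-length human caspase 4, ~10 units/assay, in potassium acetate pH 5.8 with 1 mM EDTA, 10% sucrose, 0.1% CHAPS and 5 mM β-mercaptoethanol. Substrate 100 μM Ac-LEED-AMC. Read at 360/460 nm, 30 °C, 5% final DMSO. Single-dose screen (typically 5–50 μM), then IC50 curves for actives.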

Test [8] concerns the target T5, Caspase-1 (Homo sapiens, UniProt P29466).
T5 sequence (P29466 whole entry): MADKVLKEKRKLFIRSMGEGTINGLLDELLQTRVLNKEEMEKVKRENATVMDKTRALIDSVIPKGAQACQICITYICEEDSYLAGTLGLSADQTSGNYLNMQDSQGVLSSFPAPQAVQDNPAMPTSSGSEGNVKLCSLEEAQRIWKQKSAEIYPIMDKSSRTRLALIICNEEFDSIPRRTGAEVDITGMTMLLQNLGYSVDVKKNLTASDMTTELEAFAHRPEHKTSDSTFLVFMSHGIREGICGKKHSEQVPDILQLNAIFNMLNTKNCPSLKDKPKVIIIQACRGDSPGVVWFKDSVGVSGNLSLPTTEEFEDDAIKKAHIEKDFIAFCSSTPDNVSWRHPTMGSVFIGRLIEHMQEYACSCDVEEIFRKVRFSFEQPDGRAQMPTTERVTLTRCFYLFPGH
In words: Inhibitory activity against caspase-1. To be noted: read-out: Ki app. In outline:
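Recombinant full-length human caspase 1, ~10 units/assay, in 25 mM K+HEPES pH 7.5 with 10% sucrose, 0.1% CHAPS and 5 mM β-mercaptoethanol. Substrate 10 μM Ac-YVAD-AMC. AMC read at 360/460 nm, 30 °C, with 5% final DMSO. Single-dose screen (typically 5–50 μM), followed by IC50 curves for active compounds.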

Sequence of Caspase-8 (Q14790 217-374 limits assumed): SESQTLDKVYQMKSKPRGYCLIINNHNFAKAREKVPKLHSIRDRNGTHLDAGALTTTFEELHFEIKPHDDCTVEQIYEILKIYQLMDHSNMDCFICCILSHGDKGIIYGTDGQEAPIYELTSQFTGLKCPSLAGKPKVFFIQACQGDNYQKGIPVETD
Sequence of Caspase-8 (Q14790 385-479 limits assumed): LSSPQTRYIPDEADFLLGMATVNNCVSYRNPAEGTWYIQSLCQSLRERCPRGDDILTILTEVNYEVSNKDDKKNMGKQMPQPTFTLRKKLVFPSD

On to `O=C1Nc2ccc(S(=O)(=O)N3CCC[C@H]3COc3ccccc3)cc2C1=O`, for which the Ki in test [1] stood at 49 µM; in test [2], 29 µM; in test [3], 15 nM; in test [6] it was 4.9 µM; in test [7] it was 33 µM; in test [8] it was 17 µM. Moreover, the Inhibition in test [4] was 51%. Also, the concentration for half-maximal inhibition (IC50) in test [5] was found to be 44 nM.

For the compound `O=C1Nc2ccc(S(=O)(=O)N3CCC[C@H]3CNc3ccccc3)cc2C1=O`, the Ki in test [1] came out at 80 µM; in test [2] it was 7.5 µM; in test [3] it was 19 nM; in test [6], 6.5 µM; in test [7], 30 µM; in test [8], 21 µM. In test [4], this compound had an Inhibition of 8%. For the same compound, in test [5], the IC50 was 31 nM.

For the compound `O=C1C(=O)N(Cc2ccccc2)c2ccc(S(=O)(=O)N3CCC[C@H]3COc3ccccc3)cc21`, the Ki in test [1] was over 5 µM; in test [2] it was over 5 µM; in test [3], 1.2 nM; in test [6], 4 µM; in test [7], over 5 µM; in test [8], over 5 µM. In test [4], the Inhibition is given as 27%. Further, in test [5], the concentration for half-maximal inhibition (IC50) is 2.5 nM.

`COC[C@@H]1CCCN1S(=O)(=O)c1ccc2c(c1)C(=O)C(=O)N2`: the Ki is over 25 µM in test [1]; over 25 µM in test [2]; 60 nM in test [3]; over 25 µM in test [6]; over 25 µM in test [7]; over 25 µM in test [8]. The Inhibition in test [4] was found to be 22%. Besides, in test [5], the IC50 was 120 nM.

As to `CN(CC1CCCN1S(=O)(=O)c1ccc2c(c1)C(=O)C(=O)N2)c1ccccc1` (centres undefined), the Ki in test [1] was over 50 µM; in test [2] it was 57 µM; in test [3], 12000 nM; in test [6] it was 11 µM; in test [7], over 50 µM; in test [8], over 50 µM. For the same compound, the IC50 in test [5] was determined as 5500 nM.
